This is an account of results in ChEMBL document CHEMBL1134579, “Design and biological activity of (S)-4-(5-([1-(3-chlorobenzyl)-2-oxopyrrolidin-3-ylamino]methyl)imidazol-1-ylmethyl)benzonitrile, a 3-aminopyrrolidinone farnesyltransferase inhibitor with excellent cell potency” (J Med Chem, 2001).

Assay [1] addresses Protein farnesyltransferase (Homo sapiens, UniProt P49354+P49356). As to the kind of experiment: In vitro inhibition of farnesyl transferase using purified recombinant human enzyme. It counts as protein-complex assay. Put shortly:
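Purified recombinant human FTase with [1-³H]FPP and a recombinant protein substrate carrying the K-Ras C-terminus (CVIM). Labeled farnesyl incorporation measured by acid precipitation of total protein and scintillation counting. Final methanol or DMSO 0.5 vol %. Mostly run at least twice; SD given for n≥3.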

In assay [2] the target is Geranylgeranyl transferase type-1 subunit beta (Homo sapiens, UniProt P53609). In words: Inhibitory concentration of geranylgeranyl-protein transferase type I.
Assay [3] has as its target Protein farnesyltransferase (Rattus norvegicus). As to the kind of experiment: Concentration required to displace 50% of a potent radiolabeled FTI from farnesyl transferase in cultured H-ras-transformed Rat1 cells.
For assay [4], the target named is Voltage-gated inwardly rectifying potassium channel KCNH2 (Homo sapiens, UniProt Q12809).
Sequence of Voltage-gated inwardly rectifying potassium channel KCNH2 (Q12809 whole entry): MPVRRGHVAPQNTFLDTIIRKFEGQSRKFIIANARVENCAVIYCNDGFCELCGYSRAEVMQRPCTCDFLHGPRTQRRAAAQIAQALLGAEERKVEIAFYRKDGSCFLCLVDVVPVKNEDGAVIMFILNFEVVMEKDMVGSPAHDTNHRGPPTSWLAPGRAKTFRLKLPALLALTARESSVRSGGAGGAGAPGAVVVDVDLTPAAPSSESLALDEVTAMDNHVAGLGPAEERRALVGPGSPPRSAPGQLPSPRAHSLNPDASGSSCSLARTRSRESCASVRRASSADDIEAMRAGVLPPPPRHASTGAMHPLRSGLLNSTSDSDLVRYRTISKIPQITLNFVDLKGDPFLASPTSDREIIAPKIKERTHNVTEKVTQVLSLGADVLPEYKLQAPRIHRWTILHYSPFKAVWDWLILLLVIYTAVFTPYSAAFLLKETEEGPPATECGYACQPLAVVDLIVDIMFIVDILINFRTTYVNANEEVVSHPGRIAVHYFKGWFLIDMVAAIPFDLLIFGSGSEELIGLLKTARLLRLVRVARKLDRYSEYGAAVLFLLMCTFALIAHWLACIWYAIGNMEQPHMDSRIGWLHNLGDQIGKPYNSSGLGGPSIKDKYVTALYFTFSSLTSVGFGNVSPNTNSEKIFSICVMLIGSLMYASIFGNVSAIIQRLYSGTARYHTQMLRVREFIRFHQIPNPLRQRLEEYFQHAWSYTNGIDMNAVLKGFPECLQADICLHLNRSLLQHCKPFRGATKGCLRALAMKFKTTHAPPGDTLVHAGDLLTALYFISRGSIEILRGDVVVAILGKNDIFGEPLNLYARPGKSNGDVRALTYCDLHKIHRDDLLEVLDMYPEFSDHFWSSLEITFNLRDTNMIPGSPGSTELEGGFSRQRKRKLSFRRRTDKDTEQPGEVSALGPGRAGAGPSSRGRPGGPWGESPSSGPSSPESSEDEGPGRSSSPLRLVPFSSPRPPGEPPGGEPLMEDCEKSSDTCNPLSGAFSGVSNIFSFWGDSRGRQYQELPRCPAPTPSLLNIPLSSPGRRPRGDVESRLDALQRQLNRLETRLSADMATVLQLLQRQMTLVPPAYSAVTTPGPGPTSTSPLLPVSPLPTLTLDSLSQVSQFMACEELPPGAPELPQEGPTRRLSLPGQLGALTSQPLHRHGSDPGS

Sequence of Geranylgeranyl transferase type-1 subunit beta (P53609 whole entry): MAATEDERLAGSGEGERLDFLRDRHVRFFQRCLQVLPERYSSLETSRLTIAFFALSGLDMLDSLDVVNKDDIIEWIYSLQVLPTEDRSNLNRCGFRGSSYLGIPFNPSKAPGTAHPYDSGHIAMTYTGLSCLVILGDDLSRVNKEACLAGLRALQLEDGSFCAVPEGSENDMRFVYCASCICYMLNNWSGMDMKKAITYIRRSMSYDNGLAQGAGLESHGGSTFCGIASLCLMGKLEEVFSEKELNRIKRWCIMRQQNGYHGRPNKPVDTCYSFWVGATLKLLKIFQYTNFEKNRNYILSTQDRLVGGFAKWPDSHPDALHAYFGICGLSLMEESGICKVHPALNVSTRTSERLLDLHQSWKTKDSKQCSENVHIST

Broadly, the IC50 is the concentration at which inhibition is half-maximal. Turning to `N#Cc1ccc(Cn2cncc2CN[C@H]2CCN(C(=O)c3ccccc3Cl)C2)cc1`, the IC50 in assay [1] came out at 65 nM; in assay [2], 19 µM.

`N#Cc1ccc(Cn2cncc2CN(CCCN)[C@H]2CCN(Cc3ccccc3)C2=O)cc1`: in assay [2], the IC50 was greater than 50 µM.

Regarding `N#Cc1ccc(Cn2cncc2CN(Cc2ccccc2)[C@H]2CCN(Cc3ccccc3)C2=O)cc1`, the figures for the IC50 in assay [1] and in assay [2] were 67 nM and 20 µM, respectively.

As to `CCCN(Cc1cncn1Cc1ccc(C#N)cc1)[C@H]1CCN(Cc2ccccc2)C1=O`, the figures for the IC50 in assay [1] and in assay [3] were 59 nM and 36 nM, respectively.

Take `N#Cc1ccc(Cn2cncc2CN(CCCCc2ccccc2)[C@H]2CCN(Cc3ccccc3)C2=O)cc1`: the concentration for half-maximal inhibition (IC50) in assay [1] is 42 nM; in assay [3], 310 nM; in assay [2], 4.6 µM.

Consider `N#Cc1ccc(Cn2cncc2CN[C@H]2CCN(c3cccc(Cl)c3)C2=O)cc1`, for which the IC50 in assay [1] came to 8.4 nM; in assay [3], 30 nM; in assay [2] it was 6.5 µM.

For the compound `N#Cc1ccc(Cn2cncc2CCN[C@H]2CCN(Cc3ccccc3)C2=O)cc1`, the IC50 in assay [1] was determined as 270 nM; in assay [2] it was 7.4 µM.

With `CCSc1ncccc1C(=O)N1CC[C@H](NCc2cncn2Cc2ccc(C#N)cc2)C1`, the IC50 in assay [1] is 4.8 nM; in assay [4], 14 µM; in assay [3], 6.2 nM; in assay [2], roughly 5.1 µM.

As to `COc1ncccc1C(=O)N1CC[C@H](NCc2cncn2Cc2ccc(C#N)cc2)C1`, the figures for the IC50 in assay [1] and in assay [2] were 150 nM and greater than 50 µM, respectively.

`N#Cc1ccc(Cn2cncc2CN[C@@H]2CCN(c3ccccc3)C2=O)cc1`: the IC50 in assay [1] was found to be 200 nM; in assay [2], 41 µM.

Take `N#Cc1ccc(Cn2cncc2CN(CCN2CCNCC2)[C@H]2CCN(Cc3cccc(Cl)c3)C2=O)cc1`: in assay [2], the IC50 is greater than 50 µM.

As for `N#Cc1ccc(Cn2cncc2CN[C@H]2CCN(Cc3ccccc3)C2=O)cc1`, the results for the 50% inhibitory concentration (IC50) in assay [4] and in assay [2] were 7.2 µM and 40 µM, respectively.

As to `N#Cc1ccc(Cn2cncc2CN[C@H]2CCN(C(=O)c3cccc(Cl)c3)C2)cc1`, the IC50 in assay [1] worked out at 27 nM; in assay [4] it was 5.8 µM; in assay [3], 67 nM; in assay [2], 11 µM.

As to `N#Cc1ccc(Cn2cncc2CN[C@H]2CCN(C(=O)c3cncc(Br)c3)C2)cc1`, the IC50 was found to be 43 nM in assay [1], 6 µM in assay [4], 49 nM in assay [3] and 41 µM in assay [2].

Turning to `N#Cc1ccc(Cn2cncc2CCN[C@H]2CCN(c3ccccc3)C2=O)cc1`, the figures for the IC50 in assay [1], in assay [3] and in assay [2] were 280 nM, 150 nM and 14 µM, respectively.

For `N#Cc1ccc(Cn2cncc2CCN[C@@H]2CCN(CCc3ccccc3)C2=O)cc1`, the IC50 in assay [1] amounted to 380 nM; in assay [2], 1.5 µM.

In turn, `N#Cc1ccc(Cn2cncc2CN(CCCc2ccccc2)[C@H]2CCN(Cc3cccc(Cl)c3)C2=O)cc1` yielded an IC50 in assay [2] of 6.5 µM.

In the case of `N#Cc1ccc(Cn2cncc2CN[C@H]2CCN(c3ccc(Cl)cc3)C2=O)cc1`, the IC50 in assay [1] is 21 nM; in assay [3], 30 nM; in assay [2] it was 11 µM.

As for `N#Cc1ccc(Cn2cncc2CN[C@H]2CCN(C(=O)c3cccc4ccccc34)C2)cc1`, the IC50 stood at 11 nM in assay [1], 330 nM in assay [3] and 0.88 µM in assay [2].

In assay [2], `N#Cc1ccc(Cn2cncc2CN(CCN2CCOCC2)[C@H]2CCN(Cc3cccc(Cl)c3)C2=O)cc1` showed an IC50 of 12 µM.

On to `N#Cc1ccc(Cn2cncc2CN(CCc2ccccc2)[C@H]2CCN(Cc3ccccc3)C2=O)cc1`, for which the IC50 in assay [1] was 51 nM; in assay [3] it was 460 nM; in assay [2] it was 15 µM.

With `N#Cc1ccc(Cn2cncc2CN[C@H]2CCN(Cc3ccc(Cl)cc3)C2=O)cc1`, the figures for the IC50 in assay [1], in assay [3] and in assay [2] were 25 nM, 53 nM and 15 µM, respectively.

Consider `Cc1ncccc1C(=O)N1CC[C@H](NCc2cncn2Cc2ccc(C#N)cc2)C1`, for which the half-maximal inhibitory concentration (IC50) in assay [1] is 100 nM; in assay [4] it was greater than 10 µM; in assay [3], 610 nM; in assay [2], greater than 50 µM.

Regarding `N#Cc1ccc(Cn2cncc2CN[C@H]2CCN(c3cccnc3)C2=O)cc1`, the figures for the IC50 in assay [1], in assay [3] and in assay [2] were 85 nM, 240 nM and greater than 20 µM, respectively.

Regarding `N#Cc1ccc(Cn2cncc2CN[C@@H]2CCN(CCc3ccccc3)C2=O)cc1`, the results for the IC50 in assay [1] and in assay [2] were 250 nM and 31 µM, respectively.

Consider `N#Cc1ccc(Cn2cncc2CN[C@H]2CCN(c3ccccc3Cl)C2=O)cc1`, for which the IC50 in assay [1] stood at 1.5 nM; in assay [3], 14 nM; in assay [2] it was 42 µM.

Consider `N#Cc1ccc(Cn2cncc2CN[C@H]2CCN(C(=O)c3cccnc3N)C2)cc1`, for which the IC50 in assay [1] is 980 nM; in assay [4] it was greater than 50 µM; in assay [2], greater than 50 µM.

`N#Cc1ccc(Cn2cncc2CCN[C@H]2CCN(CCc3ccccc3)C2=O)cc1`: the IC50 in assay [1] came to 240 nM; in assay [2], 2.8 µM.

In the case of `N#Cc1ccc(Cn2cncc2CN[C@H]2CCN(Cc3cccc(Cl)c3)C2=O)cc1`, the IC50 in assay [2] was found to be 3.4 µM.

In assay [2], `N#Cc1ccc(Cn2cncc2CN[C@H]2CCN(c3cccc4ncccc34)C2=O)cc1` gave an IC50 greater than 20 µM.

As to `N#Cc1ccc(Cn2cncc2CN[C@H]2CCN(c3ccccc3)C2=O)cc1`, the IC50 in assay [1] was determined as 74 nM; in assay [3], 27 nM; in assay [2], 46 µM.

Compound `CC(C)(C)OC(=O)NCCCN(Cc1cncn1Cc1ccc(C#N)cc1)[C@H]1CCN(Cc2ccccc2)C1=O` showed a half-maximal inhibitory concentration (IC50) in assay [2] of 3.6 µM.

Turning to `N#Cc1ccc(Cn2cncc2CN[C@H]2CCN(C(=O)c3cccnc3)C2)cc1`, the 50% inhibitory concentration (IC50) in assay [1] was 2000 nM; in assay [2] it was greater than 50 µM.

In the case of `N#Cc1ccc(Cn2cncc2CN[C@H]2CCN(C(=O)c3ccc[nH]c3=O)C2)cc1`, the IC50 in assay [1] was 6800 nM; in assay [2], greater than 50 µM.

For the compound `N#Cc1ccc(Cn2cncc2CN(CCCc2ccccc2)[C@H]2CCN(Cc3ccccc3)C2=O)cc1`, in assay [2], inhibition was half-maximal at 12 µM (IC50).

`N#Cc1ccc(Cn2cncc2CN[C@H]2CCN(c3ccncc3)C2=O)cc1`: the half-maximal inhibitory concentration (IC50) in assay [1] was 43 nM; in assay [3], 200 nM; in assay [2], greater than 20 µM.

As for `N#Cc1ccc(Cn2cncc2CCN[C@@H]2CCN(c3ccccc3)C2=O)cc1`, the IC50 in assay [1] was 120 nM; in assay [2] it was 16 µM.

With `N#Cc1ccc(Cn2cncc2CN(CCCN)[C@H]2CCN(Cc3cccc(Cl)c3)C2=O)cc1`, the half-maximal inhibitory concentration (IC50) in assay [1] was 7.5 nM; in assay [4], 0.48 µM; in assay [3], 150 nM; in assay [2], greater than 50 µM.

In assay [2], `CSc1ncccc1C(=O)N1CC[C@H](NCc2cncn2Cc2ccc(C#N)cc2)C1` yielded an IC50 of 28 µM.

With `N#Cc1ccc(Cn2cncc2CN[C@H]2CCN(c3ccccn3)C2=O)cc1`, the results for the IC50 in assay [1] and in assay [2] were 370 nM and 36 µM, respectively.

As to `N#Cc1ccc(Cn2cncc2CCN[C@@H]2CCN(Cc3ccccc3)C2=O)cc1`, the IC50 was 250 nM in assay [1] and 11 µM in assay [2].

For `CC(C)(C)OC(=O)NCCCN(Cc1cncn1Cc1ccc(C#N)cc1)[C@H]1CCN(Cc2cccc(Cl)c2)C1=O`, the IC50 in assay [1] came to 1.3 nM; in assay [4], 0.11 µM; in assay [3], 1.1 nM; in assay [2] it was 2.7 µM.

For the compound `N#Cc1ccc(Cn2cncc2CN[C@H]2CCN(C(=O)c3ccccc3)C2)cc1`, the figures for the IC50 in assay [1] and in assay [2] were 110 nM and 24 µM, respectively.

As to `N#Cc1ccc(Cn2cncc2CN[C@H]2CCN(C(=O)c3cccnc3S)C2)cc1`, the results for the IC50 in assay [1], in assay [4] and in assay [2] were 2900 nM, 11 µM and greater than 50 µM, respectively.

As to `N#Cc1ccc(Cn2cncc2CN[C@H]2CCN(C(=O)c3ccc(Cl)cc3)C2)cc1`, the IC50 came to 89 nM in assay [1], 70 nM in assay [3] and 19 µM in assay [2].

The compound `N#Cc1ccc(Cn2cncc2CN[C@@H]2CCN(Cc3ccccc3)C2=O)cc1` showed an IC50 in assay [2] of 46 µM.

The compound `N#Cc1ccc(Cn2cncc2CN(Cc2cccnc2)[C@H]2CCN(Cc3ccccc3)C2=O)cc1` had an IC50 in assay [2] greater than 50 µM.

As for `N#Cc1ccc(Cn2cncc2CN[C@H]2CCN(Cc3ccccc3Cl)C2=O)cc1`, the half-inhibitory concentration (IC50) in assay [1] came out at 5.2 nM; in assay [3], 2.7 nM; in assay [2] it was 11 µM.

As for `N#Cc1ccc(Cn2cncc2CN[C@H]2CCN(CCc3ccccc3)C2=O)cc1`, the IC50 was found to be 230 nM in assay [1] and 48 µM in assay [2].
